One test relates to CCRF-CEM. Description: In vitro cytotoxicity of compounds were determined on Inhibition of human leukemia cell line(CCRF-CEM). In kind it is functional, cell-based. The essentials: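 CCRF-CEM cells, or a CEM-TK⁻ variant with less than 1% of wild-type thymidine kinase activity, were grown in RPMI 1640 with 20% heat-inactivated FBS, penicillin, streptomycin and 0.5% human IL-2. Cells were cultured with or without compound for 48 h at 37 °C in 5% CO2. Proliferation and viability were then counted by trypan blue dye exclusion.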

For another test, the system named is L929. Description: In vitro cytotoxicity of compounds were determined on mouse fibroblast (L929 TK-). The test is classed as functional, cell-based. The essentials:
(§1)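 Cells were cultured with or without compound for 48 h at 37 °C in a 5% CO2–95% air atmosphere. Portions were then counted for proliferation and viability by trypan blue dye exclusion. IC50 was taken from the remaining viable cell number.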

The subject of a further test is CEM-TK(-). Description: In vitro cytotoxicity of compounds were determined on Inhibition of human leukemia cell line (CEM-TK).
The target of test [1] is T1, Thymidylate synthase (Mus musculus, UniProt P07607). Description: Inhibition of cellular thymidylate synthase activity of murine leukemia cell line (L1210) in permeabilised cells. In kind it is cell-based.
T1 sequence (P07607 whole entry): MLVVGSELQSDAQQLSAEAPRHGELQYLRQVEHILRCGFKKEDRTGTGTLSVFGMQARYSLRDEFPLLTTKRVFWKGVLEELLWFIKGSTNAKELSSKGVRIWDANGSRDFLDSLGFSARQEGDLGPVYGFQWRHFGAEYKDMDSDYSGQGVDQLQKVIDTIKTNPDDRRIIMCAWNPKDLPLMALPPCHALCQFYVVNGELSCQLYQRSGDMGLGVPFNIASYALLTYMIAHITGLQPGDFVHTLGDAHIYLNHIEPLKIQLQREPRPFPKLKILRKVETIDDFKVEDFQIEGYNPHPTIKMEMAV
Test [2] concerns the target T1, Thymidylate synthase. Description: Inhibition of cellular thymidylate synthase activity of mouse fibroblast (L929 TK-) in intact cells. In kind it is cell-based.
The next test relates to L1210. As to the kind of experiment: In vitro cytotoxicity of compounds were determined on murine leukemia cell line (L1210). As to conditions: Mus musculus. In kind it is functional, cell-based. The essentials: as §1
The target of test [3] is T1, Thymidylate synthase. As to the kind of experiment: Inhibition of cellular thymidylate synthase activity of murine leukemia cell line (L1210) in intact cells. In kind it is cell-based.
Test [4] has as its target T1, Thymidylate synthase. Description: Inhibition of cellular thymidylate synthase activity of mouse fibroblast (L929 TK-) in permeabilised cells. The test is classed as cell-based.
In another test the test system is CEM-TK(-) (Homo sapiens). As to the kind of experiment: In vitro cytotoxicity of compounds were determined on human leukemia cells (CEM-TK-).
The subject of the next test is L929 TK- (Mus musculus). Description: In vitro cytotoxicity of compounds were determined on murine fibroblast cell line (L929 TK-) in.
Test [5] deals with T1, Thymidylate synthase. As to the kind of experiment: Inhibition of cellular thymidylate synthase activity of mouse fibroblast (L929 TK-) in permeabilised cells. The test is classed as cell-based. The essentials: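 L929 TK⁻ cells were permeabilized with high-molecular-weight dextran sulfate. Intracellular thymidylate synthase activity was then measured in situ by tritium release, and IC50 values were determined.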

The structures appear in SMILES notation. pIC50: −log10 of the molar value.

In general, pIC50 refers to −log10 of the IC50, conventionally taken in molar units. A higher pIC50 goes with a small IC50.

Regarding `Nc1ccn([C@@H]2O[C@H](CO)[C@@H](O)[C@@H]2O)c(=O)n1` [CYTARABINE], the negative-log IC50 (pIC50) in the test on CCRF-CEM is 7.05.

`COC(=O)[C@H](Cc1ccccc1)NP(=O)(O)OCC1OC(n2cc(F)c(=O)[nH]c2=O)CC1O` (some centres undefined): the negative-log IC50 (pIC50) in the test on L929 is 3.70; in the test with CEM-TK(-) it was 4.06; at Thymidylate synthase [1], 5.30; in the test with CCRF-CEM it was 6.49; at Thymidylate synthase [2], under 3.00; in the test on L1210, 6.39. The negative-log IC50 (pIC50) is 4.68 against Thymidylate synthase [3] and 5.96 against Thymidylate synthase [4].

In turn, `Nc1ccn([C@@H]2O[C@H](COP(=O)(O)O)[C@@H](O)[C@H]2O)c(=O)n1` showed a negative-log IC50 (pIC50) in the test on CCRF-CEM of 7.00.

With `COC(=O)[C@@H](NP(=O)(O)OC[C@H]1O[C@@H](n2cc(F)c(=O)[nH]c2=O)C[C@@H]1O)C1C=Nc2ccccc21` (some centres undefined), the pIC50 against Thymidylate synthase [1] was 5.64; in the test with CEM-TK(-) (Homo sapiens) it was 4.24; with CCRF-CEM, 6.49; with L929 TK- (Mus musculus), 3.62; against Thymidylate synthase [2], 6.17; in the test with L1210, 6.40. Besides, the negative-log IC50 (pIC50) against Thymidylate synthase [3] was 4.92; against Thymidylate synthase [4] it was under 3.00.

For the compound `O=c1[nH]c(=O)n([C@H]2C[C@H](O)[C@@H](COP(=O)(O)O)O2)cc1F` [5-FLUORODEOXYURIDYLATE], the figures for the negative logarithm of the IC50 (pIC50) in the test on L929, with CCRF-CEM and in the test on L1210 were 5.17, 8.26 and 7.82, respectively.

On to `O=c1[nH]c(=O)n([C@H]2C[C@H](O)[C@@H](CO)O2)cc1F` [FLOXURIDINE], for which the pIC50 against Thymidylate synthase [5] is 4.96; in the test on L929, 5.11; in the test with CEM-TK(-), 4.18; against Thymidylate synthase [1], 4.23; with CCRF-CEM, 8.70; on Thymidylate synthase [2], 5.14. Also, the negative logarithm of the IC50 (pIC50) is 7.92 in the test with L1210 and 7.37 against Thymidylate synthase [3].

Values taken from ChEMBL document CHEMBL1129397, “Synthesis and biological activity of aromatic amino acid phosphoramidates of 5-fluoro-2'-deoxyuridine and 1-beta-arabinofuranosylcytosine: evidence of phosphoramidase activity” (J Med Chem, 1996).
